Experimental data from different studies.
Each line is one published result; the experiments were not run side by side.
Target: cAMP-dependent protein kinase catalytic subunit PRKX (PRKX, Homo sapiens, UniProt P51817)
Residues used in one study (P51817 1-358): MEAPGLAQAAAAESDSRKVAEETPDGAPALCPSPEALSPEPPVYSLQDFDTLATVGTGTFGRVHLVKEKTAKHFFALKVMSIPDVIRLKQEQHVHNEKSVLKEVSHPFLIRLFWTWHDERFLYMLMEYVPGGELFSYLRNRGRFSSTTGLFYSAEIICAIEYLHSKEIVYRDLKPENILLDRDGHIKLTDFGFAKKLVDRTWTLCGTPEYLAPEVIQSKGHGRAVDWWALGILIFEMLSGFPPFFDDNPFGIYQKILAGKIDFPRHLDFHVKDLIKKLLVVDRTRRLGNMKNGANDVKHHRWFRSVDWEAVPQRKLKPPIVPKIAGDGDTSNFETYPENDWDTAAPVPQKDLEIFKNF

O=C(NCCCN1CCOCC1)c1ccc(Nc2nccc(-c3cc4ccccc4s3)n2)cc1 — remaining binding (binding; competition with immobilised ligand; 1 µM): 85%
C[C@@H](c1ccc(-n2cnc3c(N)ncnc32)cc1)N1CCc2nn(C)c(Cc3ccccc3)c2C1=O — remaining binding (binding; competition with immobilised ligand; 0.1 µM): 96%
F[C@@H]1CCN(c2nccc(-c3cnn4ncccc34)n2)C1 — remaining binding (binding; 1 µM): 100%
Cc1cc(C)c(-n2ccn3nc(-c4cccnc4)cc23)cc1NC(=O)c1cc(C#N)cc(S(F)(F)(F)(F)F)c1 — remaining binding (cell-free assay; competition with immobilised ligand; 0.1 µM): 68.5%
O=C(NCC1CCOCC1)c1n[nH]cc1NC(=O)c1c(F)cccc1F — remaining binding (binding; competition with immobilised ligand; 1 µM): 100%
c1cncc(-c2cccc(Nc3nccc(NC4CCCCC4)n3)c2)c1 — remaining binding (binding; competition with immobilised ligand; 10 µM): 80%
c1cnn2ncc(-c3ccnc(N4CCC45COC5)n3)c2c1 — remaining binding (binding; 1 µM): 68%
CO[C@H]1CC[C@H](CNc2ccc(S(=O)(=O)NC(=O)c3ccc(N4CCN(CC5=C(c6ccc(Cl)cc6)CC(C)(C)CC5)CC4)cc3Oc3cnc4[nH]ccc4c3)cc2[N+](=O)[O-])CC1 — remaining binding (cell-free assay; competition with immobilised ligand; 1 µM): 100%
Cc1cnn2ncc(-c3ccnc(N(C)C)n3)c2c1 — remaining binding (binding; 1 µM): 85%
Nc1ncc2c(n1)-c1c([nH]c3ccc(C#CC4CC4)cc13)CCCC2 — remaining binding (binding; competition with immobilised ligand; 1 µM): 79%
CN(C)c1nccc(-c2cnn3ncccc23)n1 — remaining binding (binding; 1 µM): 100%
CNC(=O)[C@@H]1CC[C@@H](n2c(-c3ccc4cnccc4c3)nc3ccc(C(=O)NCc4cccc(C(N)=O)c4)cc32)C1 — remaining binding (binding; competition with immobilised ligand; 1 µM): 100%
O=C(c1ccc(Nc2nccc(-c3cc4ccccc4s3)n2)cc1)N1CCC(N2CCCC2)CC1 — remaining binding (binding; competition with immobilised ligand; 1 µM): 83%
CCOC(=O)c1cc2cc(-c3cc(C(=O)NCc4ccc(C(=O)O)cc4)nn3C)ccc2[nH]1 — remaining binding (cell-free assay; competition with immobilised ligand; 0.1 µM): 100%
C[C@@H]1CCN(c2nccc(-c3cnn4ncccc34)n2)C1 — remaining binding (binding; 1 µM): 100%
CNC(=O)Nc1ccc2c(c1)[C@@]1(CC2)OC(=O)N(CC(=O)N(Cc2ccc(F)cc2)[C@@H](C)C(F)(F)F)C1=O — remaining binding (cell-free assay; competition with immobilised ligand; 1 µM): 100%
N[C@@H]1CCN(c2nccc(-c3cnn4ncccc34)n2)C1 — remaining binding (binding; 1 µM): 100%
COCCOc1nc(-c2ccc(Cl)nc2)nc2c1CN(C(=O)c1ncn3ccccc13)CC2 — remaining binding (cell-free assay; competition with immobilised ligand; 0.1 µM): 100%
Cc1cnc(Nc2ccc(C(=O)N3CCC(N4CCCC4)CC3)cc2)nc1-c1cc2ccccc2s1 — remaining binding (binding; competition with immobilised ligand; 1 µM): 72%
Cc1c(NC(=O)c2cc(C(N)=O)nc3cc(F)ccc23)c(C(F)(F)F)nn1Cc1ccc(C(C)(C)C)cc1 — remaining binding (cell-free assay; competition with immobilised ligand; 1 µM): 94%
COc1cnc(Nc2cccc(S(N)(=O)=O)c2)nc1N1CCN(c2ccccc2)C(=O)C1 — remaining binding (binding; competition with immobilised ligand; 1 µM): 91%
